Data on 18 molecules can be found in ChEMBL document CHEMBL1126044, “Affinity of human growth hormone-releasing factor (1-29)NH2 analogues for GRF binding sites in rat adenopituitary” (J Med Chem, 1992).

Experiment [1] has as its target T1, Growth hormone-releasing hormone receptor (Rattus norvegicus, UniProt Q02644).
T1 sequence (Q02644 whole entry): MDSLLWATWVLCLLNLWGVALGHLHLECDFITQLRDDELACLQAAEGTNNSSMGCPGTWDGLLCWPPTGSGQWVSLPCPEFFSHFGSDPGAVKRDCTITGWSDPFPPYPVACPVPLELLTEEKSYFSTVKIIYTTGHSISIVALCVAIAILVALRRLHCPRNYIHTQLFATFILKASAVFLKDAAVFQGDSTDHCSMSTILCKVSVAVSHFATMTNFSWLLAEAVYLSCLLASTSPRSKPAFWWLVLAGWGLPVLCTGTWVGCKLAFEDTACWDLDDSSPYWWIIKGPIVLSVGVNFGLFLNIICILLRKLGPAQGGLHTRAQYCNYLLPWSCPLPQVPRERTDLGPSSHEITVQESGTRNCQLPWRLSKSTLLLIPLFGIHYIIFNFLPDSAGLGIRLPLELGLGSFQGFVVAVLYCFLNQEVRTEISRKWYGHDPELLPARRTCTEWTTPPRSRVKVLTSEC
The experiment in a line: Compound was tested to Inhibit [125I]-Growth hormone-releasing factor in rat adenopituitary homogenates. Summed up:
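Anterior pituitaries from 2-month-old male Sprague-Dawley rats homogenized in ice-cold 50 mM Tris-HCl pH 7.4 with 5 mM MgCl2, 5 mM EDTA. Homogenate (70–75 µg protein) incubated with 35–50 pM [125I-Tyr10]hGRF(1-44)NH2 and peptide at 0–1000 nM in Tris-HCl buffer pH 7.4 with 5 mM EDTA, 5 mM MgCl2, 0.42% BSA, 60 min at 23 °C. Nonspecific binding defined with 2.4 µM rGRF(1-29)NH2. Bound fraction separated by centrifugation and gamma-counted. IC50 fitted with LIGAND. Mean ± SEM of three experiments, each in duplicate or triplicate.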

The target in experiment [2] is T2, Growth hormone-releasing hormone receptor (Rattus norvegicus) (UniProt Q02644).
T2 sequence (whole entry): T1 sequence (Q02644 whole entry)
The experiment in a line: Relative affinity compared to hGRF(1-29)NH2. Type of experiment: functional. Summed up:
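Radioligand competition in rat anterior pituitary homogenate using [125I-Tyr10]hGRF(1-44)NH2 at 35–50 pM and peptides at 0–1000 nM, 60 min at 23 °C. Relative affinity is the binding IC50 expressed as a percentage relative to hGRF(1-29)NH2.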

Square brackets hold non-standard residues; d marks the D form. Peptide text beside a SMILES is read from it. Aoc = NCCCCCCCC(=O)O Bounds are passed on as bounds.

By IC50 is commonly meant the concentration needed to halve the response being measured. A higher IC50 goes with lower potency.

As to `CC[C@H](C)[C@H](NC(=O)[C@H](C)NC(=O)[C@H](CC(=O)O)NC(=O)[C@H](C)NC(=O)[C@H](Cc1ccc(O)cc1)NC(=O)CCCCCN)C(=O)N[C@@H](Cc1ccccc1)C(=O)N[C@H](C(=O)N[C@@H](CC(N)=O)C(=O)N[C@@H](CO)C(=O)N[C@@H](Cc1ccc(O)cc1)C(=O)N[C@@H](CCCNC(=N)N)C(=O)N[C@@H](CCCCN)C(=O)N[C@H](C(=O)N[C@@H](CC(C)C)C(=O)NCC(=O)N[C@@H](CCC(N)=O)C(=O)N[C@@H](CC(C)C)C(=O)N[C@@H](CO)C(=O)N[C@@H](C)C(=O)N[C@@H](CCCNC(=N)N)C(=O)N[C@@H](CCCCN)C(=O)N[C@@H](CC(C)C)C(=O)N[C@@H](CC(C)C)C(=O)N[C@@H](CCC(N)=O)C(=O)N[C@@H](CC(=O)O)C(=O)N[C@H](C(=O)N[C@@H](CCSC)C(=O)N[C@@H](CO)C(=O)N[C@@H](CCCNC(=N)N)C(N)=O)[C@@H](C)CC)C(C)C)[C@@H](C)O`, the IC50 in experiment [1] stood at 6.6 nM.
The same measure, in the same setting: for `CC[C@H](C)[C@H](NC(=O)[C@H](C)NC(=O)[C@H](CC(=O)O)NC(=O)[C@H](C)NC(=O)[C@H](Cc1ccc(O)cc1)NC(=O)CCCN)C(=O)N[C@@H](Cc1ccccc1)C(=O)N[C@H](C(=O)N[C@@H](CC(N)=O)C(=O)N[C@@H](CO)C(=O)N[C@@H](Cc1ccc(O)cc1)C(=O)N[C@@H](CCCNC(=N)N)C(=O)N[C@@H](CCCCN)C(=O)N[C@H](C(=O)N[C@@H](CC(C)C)C(=O)NCC(=O)N[C@@H](CCC(N)=O)C(=O)N[C@@H](CC(C)C)C(=O)N[C@@H](CO)C(=O)N[C@@H](C)C(=O)N[C@@H](CCCNC(=N)N)C(=O)N[C@@H](CCCCN)C(=O)N[C@@H](CC(C)C)C(=O)N[C@@H](CC(C)C)C(=O)N[C@@H](CCC(N)=O)C(=O)N[C@@H](CC(=O)O)C(=O)N[C@H](C(=O)N[C@@H](CCSC)C(=O)N[C@@H](CO)C(=O)N[C@@H](CCCNC(=N)N)C(N)=O)[C@@H](C)CC)C(C)C)[C@@H](C)O` the value was 13.7 nM.
The molecule `CC[C@H](C)[C@H](NC(=O)[C@H](C)NC(=O)[C@H](CC(=O)O)NC(=O)[C@H](C)NC(=O)[C@H](Cc1ccc(O)cc1)NC(C)=O)C(=O)N[C@@H](Cc1ccccc1)C(=O)N[C@H](C(=O)N[C@@H](CC(N)=O)C(=O)N[C@@H](CO)C(=O)N[C@@H](Cc1ccc(O)cc1)C(=O)N[C@@H](CCCNC(=N)N)C(=O)N[C@@H](CCCCN)C(=O)N[C@H](C(=O)N[C@@H](CC(C)C)C(=O)NCC(=O)N[C@@H](CCC(N)=O)C(=O)N[C@@H](CC(C)C)C(=O)N[C@@H](CO)C(=O)N[C@@H](C)C(=O)N[C@@H](CCCNC(=N)N)C(=O)N[C@@H](CCCCN)C(=O)N[C@@H](CC(C)C)C(=O)N[C@@H](CC(C)C)C(=O)N[C@@H](CCC(N)=O)C(=O)N[C@@H](CC(=O)O)C(=O)N[C@H](C(=O)N[C@@H](CCSC)C(=O)N[C@@H](CO)C(=O)N[C@@H](CCCNC(=N)N)C(N)=O)[C@@H](C)CC)C(C)C)[C@@H](C)O` yielded an IC50 in experiment [1] of 17.6 nM.
The same measure, in the same setting: for `CC[C@H](C)[C@H](NC(=O)[C@H](C)NC(=O)[C@H](CC(=O)O)NC(=O)[C@H](C)NC(=O)[C@@H](N)Cc1ccc(O)cc1)C(=O)N[C@@H](Cc1ccccc1)C(=O)N[C@H](C(=O)N[C@@H](CC(N)=O)C(=O)N[C@@H](CO)C(=O)N[C@@H](Cc1ccc(O)cc1)C(=O)N[C@@H](CCCNC(=N)N)C(=O)N[C@@H](CCCCN)C(=O)N[C@H](C(=O)N[C@@H](CC(C)C)C(=O)NCC(=O)N[C@@H](CCC(N)=O)C(=O)N[C@@H](CC(C)C)C(=O)N[C@@H](CO)C(=O)N[C@@H](C)C(=O)N[C@@H](CCCNC(=N)N)C(=O)N[C@@H](CCCCN)C(=O)N[C@@H](CC(C)C)C(=O)N[C@@H](CC(C)C)C(=O)N[C@@H](CCC(N)=O)C(=O)N[C@@H](CC(=O)O)C(=O)N[C@H](C(=O)N[C@@H](CCSC)C(=O)N[C@@H](CO)C(=O)N[C@@H](CCCNC(=N)N)C(N)=O)[C@@H](C)CC)C(C)C)[C@@H](C)O` the value was 5.6 nM.
`CC[C@H](C)[C@H](NC(=O)[C@H](C)NC(=O)[C@H](CC(=O)O)NC(=O)[C@H](C)NC(=O)[C@H](Cc1ccc(O)cc1)NC(=O)CCCN)C(=O)N[C@@H](Cc1ccccc1)C(=O)N[C@H](C(=O)N[C@@H](CC(N)=O)C(=O)N[C@@H](CO)C(=O)N[C@@H](Cc1ccc(O)cc1)C(=O)N[C@@H](CCCN=C(N)N)C(=O)N[C@@H](CCCCN)C(=O)N[C@H](C(=O)N[C@@H](CC(C)C)C(=O)NCC(=O)N[C@@H](CCC(N)=O)C(=O)N[C@@H](CC(C)C)C(=O)N[C@@H](CO)C(=O)N[C@@H](C)C(=O)N[C@@H](CCCN=C(N)N)C(=O)N[C@@H](CCCCN)C(=O)N[C@@H](CC(C)C)C(=O)N[C@@H](CC(C)C)C(=O)N[C@@H](CCC(N)=O)C(=O)N[C@@H](CC(=O)O)C(=O)N[C@H](C(=O)N[C@@H](CCSC)C(=O)N[C@@H](CO)C(=O)N[C@@H](CCCN=C(N)N)C(N)=O)[C@@H](C)CC)C(C)C)[C@@H](C)O` came in with an Activity in experiment [2] of 41%.
In the case of `CC[C@H](C)[C@H](NC(=O)[C@H](C)NC(=O)[C@H](CC(=O)O)NC(=O)[C@H](C)NC(=O)[C@@H](N)Cc1ccc(O)cc1)C(=O)N[C@@H](Cc1ccccc1)C(=O)N[C@H](C(=O)N[C@@H](CC(N)=O)C(=O)N[C@@H](CO)C(=O)N[C@@H](Cc1ccc(O)cc1)C(=O)N[C@@H](CCCNC(=N)N)C(=O)N[C@@H](CCCCN)C(=O)N[C@H](C(=O)N[C@@H](CC(C)C)C(=O)NCC(=O)N[C@@H](CCC(N)=O)C(=O)N[C@@H](CC(C)C)C(=O)N[C@@H](CO)C(=O)NCCCCCCCC(=O)N[C@@H](CC(C)C)C(=O)N[C@@H](CC(C)C)C(=O)N[C@@H](CCC(N)=O)C(=O)N[C@@H](CC(=O)O)C(=O)N[C@H](C(=O)N[C@@H](CCSC)C(=O)N[C@@H](CO)C(=O)N[C@@H](CCCNC(=N)N)C(N)=O)[C@@H](C)CC)C(C)C)[C@@H](C)O` (H-YADAIFTNSYRKVLGQLS[Aoc]LLQDIMSR-NH2), the IC50 in experiment [1] was over 1000 nM.
`CC[C@H](C)[C@H](NC(=O)[C@H](C)NC(=O)[C@H](CC(=O)O)NC(=O)[C@H](C)NC(=O)[C@@H](N)Cc1ccc(O)cc1)C(=O)N[C@@H](Cc1ccccc1)C(=O)N[C@H](C(=O)N[C@@H](CC(N)=O)C(=O)N[C@@H](CO)C(=O)N[C@@H](Cc1ccc(O)cc1)C(=O)N[C@@H](CCCNC(=N)N)C(=O)N[C@@H](CCCCN)C(=O)N[C@H](C(=O)N[C@@H](CC(C)C)C(=O)NCC(=O)NCCCCCCCC(=O)N[C@@H](C)C(=O)N[C@@H](CCCNC(=N)N)C(=O)N[C@@H](CCCCN)C(=O)N[C@@H](CC(C)C)C(=O)N[C@@H](CC(C)C)C(=O)N[C@@H](CCC(N)=O)C(=O)N[C@@H](CC(=O)O)C(=O)N[C@H](C(=O)N[C@@H](CCSC)C(=O)N[C@@H](CO)C(=O)N[C@@H](CCCNC(=N)N)C(N)=O)[C@@H](C)CC)C(C)C)[C@@H](C)O` (H-YADAIFTNSYRKVLG[Aoc]ARKLLQDIMSR-NH2) gave an IC50 in experiment [1] of over 1000 nM.
Take `CC[C@H](C)[C@H](NC(=O)[C@H](C)NC(=O)[C@H](CC(=O)O)NC(=O)[C@H](C)NC(=O)[C@@H](N)Cc1ccc(O)cc1)C(=O)N[C@@H](Cc1ccccc1)C(=O)N[C@H](C(=O)N[C@@H](CC(N)=O)C(=O)N[C@@H](CO)C(=O)N[C@@H](Cc1ccc(O)cc1)C(=O)N[C@@H](CCCN=C(N)N)C(=O)N[C@@H](CCCCN)C(=O)NCCCCCCCC(=O)N[C@@H](CCC(N)=O)C(=O)N[C@@H](CC(C)C)C(=O)N[C@@H](CO)C(=O)N[C@@H](C)C(=O)N[C@@H](CCCN=C(N)N)C(=O)N[C@@H](CCCCN)C(=O)N[C@@H](CC(C)C)C(=O)N[C@@H](CC(C)C)C(=O)N[C@@H](CCC(N)=O)C(=O)N[C@@H](CC(=O)O)C(=O)N[C@H](C(=O)N[C@@H](CCSC)C(=O)N[C@@H](CO)C(=O)N[C@@H](CCCN=C(N)N)C(N)=O)[C@@H](C)CC)[C@@H](C)O` (H-YADAIFTNSYRK[Aoc]QLSARKLLQDIMSR-NH2): in experiment [1], the IC50 was over 1000 nM.
In experiment [1], H-ADAIFTNSYRKVLAQLSARKLLQDIMSR-NH2 yielded an IC50 of 377 nM.
The molecule H-ADAIFTSSYRRILGQLYARKLLHEIMNR-NH2 yielded an IC50 in experiment [1] of 44.2 nM.
Consider H-YADAIFTNSYRKVLGQLSALLQDIMSR-NH2, for which, in experiment [1], the IC50 is over 1000 nM.
The same measure, in the same setting: the result for H-YADAIFTNSYRKVLGQLSARKLLDIMSR-NH2 reads 45.2 nM; that for H-YADAIFTNSYRKVLGQLSARKLLQDIMR-NH2, 7.2 nM.
The molecule H-YADAIFTNSYRKVLGQLSARKLLQDIR-NH2 showed an IC50 in experiment [1] of 120 nM.
For the molecule H-YADAIFTNSYRKVLGQLSARKLLQDISR-NH2, half-maximal inhibition in experiment [1] (IC50) required 9.5 nM.
For H-YADAIFTNSYRKVLGQLSARKLLQIMSR-NH2, 16.9 nM corresponded to half-maximal inhibition in experiment [1] (IC50).
In experiment [1], H-YADAIFTNSYRKVLGQLSARLLQDIMSR-NH2 came in with an IC50 of over 1000 nM.
In experiment [1], H-YADAIFTSYRKVLGQLSARKLLQDIMSR-NH2 gave an IC50 of 95 nM.
